Results taken from ChEMBL document CHEMBL1150793, “In vitro susceptibilities of 217 clinical isolates of zygomycetes to conventional and new antifungal agents” (2007).
Converted amounts (≈) assume the structure as drawn. The source made the active and inactive calls. The rule behind the calls is not given here.

Assays:
[1] = system: Rhizopus; assay: Antimicrobial activity against Rhizopus sp. after 24 hrs; assay type: functional
How it was run: (§1)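 Broth microdilution of clinical isolates following CLSI M38-A for filamentous fungi. The polyene and echinocandin agents were tested in antibiotic medium 3, and the other agents in RPMI 1640. Plates were incubated 24 h at 35°C and end points read visually. The echinocandin end point was the minimal effective concentration (MEC); the others were MICs.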

[2] = system: Rhizopus arrhizus; assay: Antimicrobial activity against Rhizopus arrhizus after 24 hrs; assay type: functional
How it was run: (§2)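 Clinical zygomycete isolates tested by broth microdilution in microtiter format, in essential agreement with CLSI M38-A for filamentous fungi. The polyene and echinocandin were tested in antibiotic medium 3, and the other agents in RPMI 1640. Plates were incubated for 24 h at 35°C, and end points were read visually. The echinocandin end point was taken as the minimal effective concentration.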

[3] = system: Rhizopus microsporus var. rhizopodiformis; assay: Antimicrobial activity against Rhizopus microsporus var. rhizopodiformis after 24 hrs; assay type: functional; how it was run: as §1
[4] = system: Mucor; assay: Antimicrobial activity against Mucor sp. after 24 hrs; assay type: functional; how it was run: as §1
[5] = system: Absidia; assay: Antimicrobial activity against Absidia sp. after 24 hrs; assay type: functional, organism-based; how it was run: as §2
[6] = system: Mucor circinelloides; assay: Antimicrobial activity against Mucor circinelloides after 24 hrs; assay type: functional; how it was run: as §2
[7] = system: Rhizomucor; assay: Antimicrobial activity against Rhizomucor sp. after 24 hrs; assay type: functional; how it was run: as §2
[8] = system: Lichtheimia corymbifera; assay: Antimicrobial activity against Absidia corymbifera after 24 hrs; assay type: functional; how it was run: as §2
[9] = system: Cunninghamella; assay: Antimicrobial activity against Cunninghamella sp. after 24 hrs; assay type: functional; how it was run: as §2
[10] = system: Apophysomyces elegans; assay: Antimicrobial activity against Apophysomyces elegans after 24 hrs; assay type: functional; how it was run: as §2
[11] = system: Rhizopus; assay: Antimicrobial activity against Rhizopus sp. assessed as percent of susceptible isolates after 24 hrs; assay type: functional
[12] = system: Rhizopus arrhizus; assay: Antimicrobial activity against Rhizopus arrhizus assessed as percent of susceptible isolates after 24 hrs; assay type: functional
[13] = system: Rhizopus microsporus var. rhizopodiformis; assay: Antimicrobial activity against Rhizopus microsporus var. rhizopodiformis assessed as percent of susceptible isolates after 24 hrs; assay type: functional
[14] = system: Rhizopus microsporus var. microsporus; assay: Antimicrobial activity against Rhizopus microsporus var. microsporus assessed as percent of susceptible isolates after 24 hrs; assay type: functional
[15] = system: Mucor; assay: Antimicrobial activity against Mucor sp. after assessed as percent of susceptible isolates after 24 hrs; assay type: functional
[16] = system: Mucor circinelloides; assay: Antimicrobial activity against Mucor circinelloides assessed as percent of susceptible isolates after 24 hrs; assay type: functional
[17] = system: Rhizomucor; assay: Antimicrobial activity against Rhizomucor sp. assessed as percent of susceptible isolates after 24 hrs; assay type: functional
[18] = system: Absidia; assay: Antimicrobial activity against Absidia sp. assessed as percent of susceptible isolates after 24 hrs; assay type: functional
[19] = system: Lichtheimia corymbifera; assay: Antimicrobial activity against Absidia corymbifera assessed as percent of susceptible isolates after 24 hrs; assay type: functional
[20] = system: Cunninghamella; assay: Antimicrobial activity against Cunninghamella sp. assessed as percent of susceptible isolates after 24 hrs; assay type: functional
[21] = system: Apophysomyces elegans; assay: Antimicrobial activity against Apophysomyces elegans assessed as percent of susceptible isolates after 24 hrs; assay type: functional

Row | SMILES | MIC50 [1] [µg/mL] | MIC90 [1] [µg/mL] | MIC50 [2] [µg/mL] | MIC50 [3] [µg/mL] | MIC50 [4] [µg/mL] | MIC90 [4] [µg/mL] | Activity [5] | Activity [11] [%] | Activity [12] [%] | Activity [13] [%] | Activity [15] [%] | Activity [16] [%] | Activity [17] [%] | Activity [18] [%] | Activity [19] [%] | Activity [20] [%] | Activity [21] [%] | Activity [6] | Activity [7] | Activity [8] | further results
1 | C[C@@H]1[C@H](O)[C@@H](C)/C=C/C=C/C=C/C=C/C=C/C=C/C=C/[C@H](O[C@@H]2O[C@H](C)[C@@H](O)[C@H](N)[C@@H]2O)C[C@@H]2O[C@](O)(C[C@@H](O)C[C@@H](O)[C@H](O)CC[C@@H](O)C[C@@H](O)CC(=O)O[C@H]1C)C[C@H](O)[C@H]2C(=O)O [AMPHOTERICIN B] | 0.25 (≈ 0.271 µM) | 0.5 (≈ 0.541 µM) | 0.25 (≈ 0.271 µM) | 0.25 (≈ 0.271 µM) | 0.25 (≈ 0.271 µM) | 0.5 (≈ 0.541 µM) | inactive | 100 | 100 | 100 | 94 | 100 | 100 | 100 | 100 | 63 | 100 | – | – | – | MIC90 [2]: 0.25 µg/mL (≈ 0.271 µM); MIC90 [3]: 0.25 µg/mL (≈ 0.271 µM); MIC50 [6]: 0.25 µg/mL (≈ 0.271 µM); MIC50 [7]: 0.125 µg/mL (≈ 0.135 µM); MIC50 [8]: 0.25 µg/mL (≈ 0.271 µM); MIC50 [9]: 1 µg/mL (≈ 1.08 µM); MIC50 [10]: 0.125 µg/mL (≈ 0.135 µM); Activity [14]: 100%
2 | CC[C@H](C)C[C@H](C)CCCCCCCCC(=O)N[C@H]1C[C@@H](O)[C@@H](NCCN)NC(=O)[C@@H]2[C@@H](O)CCN2C(=O)[C@H]([C@H](O)CCN)NC(=O)[C@H]([C@H](O)[C@@H](O)c2ccc(O)cc2)NC(=O)[C@@H]2C[C@@H](O)CN2C(=O)[C@H]([C@@H](C)O)NC1=O [CASPOFUNGIN] | > 16 | > 16 | > 16 | > 16 | > 16 | > 16 | inactive | 0 | 0 | 0 | 0 | 0 | 0 | 0 | 0 | 0 | 0 | inactive | inactive | inactive | Activity [9]: inactive; Activity [10]: inactive
3 | OC(Cn1cncn1)(Cn1cncn1)c1ccc(F)cc1F [FLUCONAZOLE] | > 64 | > 64 | – | – | > 64 | – | inactive | 0 | 0 | 0 | 0 | 0 | 0 | – | – | 0 | 0 | inactive | inactive | inactive | Activity [2]: inactive; Antimicrobial activity [3]: inactive; Activity [9]: inactive; Activity [10]: inactive
4 | Nc1nc(=O)[nH]cc1F [FLUCYTOSINE] | – | – | – | – | > 64 | – | – | 0 | 0 | 0 | 0 | 0 | – | – | – | 0 | – | inactive | – | – | Activity [1]: inactive; Activity [2]: inactive; Activity [3]: inactive; Activity [9]: inactive
5 | CCC(C)n1ncn(-c2ccc(N3CCN(c4ccc(OC[C@H]5CO[C@](Cn6cncn6)(c6ccc(Cl)cc6Cl)O5)cc4)CC3)cc2)c1=O (some centres not stated) [ITRACONAZOLE] | 0.5 (≈ 0.709 µM) | 4 (≈ 5.67 µM) | 0.5 (≈ 0.709 µM) | 0.5 (≈ 0.709 µM) | 0.5 (≈ 0.709 µM) | > 8 | inactive | 62 | 50 | 60 | 57 | 0 | 67 | 50 | 100 | 29 | 80 | inactive | inactive | inactive | MIC50 [9]: 1 µg/mL (≈ 1.42 µM); MIC50 [10]: 0.125 µg/mL (≈ 0.177 µM); Activity [14]: 0%
6 | CC(=O)N1CCN(c2ccc(OCC3COC(Cn4ccnc4)(c4ccc(Cl)cc4Cl)O3)cc2)CC1 (configuration not stated) [KETOCONAZOLE] | 1 (≈ 1.88 µM) | – | – | – | – | – | inactive | 83 | 0 | 0 | 33 | 0 | – | – | – | 0 | – | inactive | inactive | inactive | Activity [2]: inactive; Activity [3]: inactive; Activity [4]: inactive; Activity [9]: inactive; Activity [10]: inactive
7 | CC[C@@H]([C@H](C)O)n1ncn(-c2ccc(N3CCN(c4ccc(OC[C@@H]5CO[C@@](Cn6cncn6)(c6ccc(F)cc6F)C5)cc4)CC3)cc2)c1=O [POSACONAZOLE] | 0.25 (≈ 0.357 µM) | 1 (≈ 1.43 µM) | 0.25 (≈ 0.357 µM) | 0.25 (≈ 0.357 µM) | 0.5 (≈ 0.713 µM) | 2 (≈ 2.85 µM) | inactive | 80 | 64 | 78 | 70 | 0 | 67 | 100 | 100 | 75 | 83 | inactive | inactive | inactive | MIC90 [2]: 1 µg/mL (≈ 1.43 µM); MIC50 [9]: 0.5 µg/mL (≈ 0.713 µM); MIC50 [10]: 0.03 µg/mL (≈ 0.0428 µM)
8 | C[C@@H](c1ncncc1F)[C@](O)(Cn1cncn1)c1ccc(F)cc1F [VORICONAZOLE] | 8 (≈ 22.9 µM) | > 8 | > 8 | – | > 8 | > 8 | inactive | 5 | 0 | 0 | 0 | 0 | 0 | 0 | 0 | 10 | 100 | inactive | inactive | inactive | Antimicrobial activity [3]: inactive; MIC50 [9]: > 8 µg/mL; MIC90 [9]: > 8 µg/mL
